CendR NRP1 mod: alters CendR peptide binding to human NRP-1. AID 602438. 360,000 compounds, 0.85% hits. O14786. inhibition, % at 25 µM. FAM-RPARPAR peptide binding to NRP-1, fluorescence polarization;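 active = inhibition or corrected inhibition above about 18%, plus a signal ratio from 0.5 to 1.5, limit read from the data, passing the limit was not always enough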
Target sequence (O14786 whole entry, looked up): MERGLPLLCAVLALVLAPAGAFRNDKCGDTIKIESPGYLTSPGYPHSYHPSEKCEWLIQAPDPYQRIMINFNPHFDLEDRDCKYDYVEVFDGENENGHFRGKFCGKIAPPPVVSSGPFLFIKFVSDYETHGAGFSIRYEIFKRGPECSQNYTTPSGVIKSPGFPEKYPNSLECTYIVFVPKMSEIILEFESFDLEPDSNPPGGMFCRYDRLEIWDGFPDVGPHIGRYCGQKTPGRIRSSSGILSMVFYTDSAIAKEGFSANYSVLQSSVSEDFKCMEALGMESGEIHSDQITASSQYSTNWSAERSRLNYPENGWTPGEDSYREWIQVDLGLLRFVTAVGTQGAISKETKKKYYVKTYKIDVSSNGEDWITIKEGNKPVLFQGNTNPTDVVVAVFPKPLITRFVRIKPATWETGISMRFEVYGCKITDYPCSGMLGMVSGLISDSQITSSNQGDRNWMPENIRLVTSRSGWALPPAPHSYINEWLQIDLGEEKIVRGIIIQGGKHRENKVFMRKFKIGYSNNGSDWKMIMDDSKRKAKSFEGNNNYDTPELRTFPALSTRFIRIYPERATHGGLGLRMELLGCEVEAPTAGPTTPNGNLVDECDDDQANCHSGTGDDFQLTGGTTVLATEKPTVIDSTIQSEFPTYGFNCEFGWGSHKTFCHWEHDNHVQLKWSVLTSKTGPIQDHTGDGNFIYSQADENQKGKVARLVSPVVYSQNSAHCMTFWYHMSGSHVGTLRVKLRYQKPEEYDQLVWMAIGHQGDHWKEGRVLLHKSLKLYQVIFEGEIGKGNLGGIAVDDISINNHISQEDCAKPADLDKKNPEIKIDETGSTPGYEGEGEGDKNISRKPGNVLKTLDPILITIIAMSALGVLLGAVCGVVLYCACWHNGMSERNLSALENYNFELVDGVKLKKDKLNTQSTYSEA
SKN-1 block: C. elegans SKN-1 inhibition | C. elegans VP596 Pgst-4::GFP/RFP ratio, acrylamide-induced, 24 h | inhibition, % at 21.8 µM | 360,000 compounds, 0.49% hits | AID 624304;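 active = interference check ratio from 0.5 to 1.5 plus GFP to RFP signal ratio inhibition reaching or exceeding a fixed threshold, cut at about 30% in these data, passing the limit was not always enough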
MT1-MMP act inh: blocks activation of human MT1-MMP | 360,000 compounds, 0.061% hits | GFP/RFP ratio change, % at 20 µM | HT1080 RFP-PRO-GFP cells, GFP/RFP ratio fluorescence, overnight; percent of plate control window, DMSO zero | AID 651647;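 active = GFP/RFP ratio change of at least 30% with cell ATP level not reduced by more than half and red fluorescence within 50% of control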
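Test system: HT1080 RFP-PRO-GFP cells; Benchmarks: DMSO and RFP-L50D-GFP cell wells; Timing: cells overnight before dosing, compound overnight, 37 °C, 5% CO2; Compound: one 20 µM compound dose with 1% DMSO; Read-out: GFP/RFP fluorescence ratio.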
hiPSC survival: increases survival of single human iPS cells | hiPSC single-cell survival, ATPlite luminescence; 100% = ROCK inhibitor wells, 0% = DMSO | AID 602274 | 360,000 compounds, 0.044% hits | survival enhancement, % at 20 µM; in the data active = survival enhancement above about 18%;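 also: cells exposed to compounds for 16 hours before the ATP read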
Active calls of the source: *; / = not tested or not shown. Only some compounds are listed: those with a hit (about 1.4% of all), similar ones and a draw of the others.

SMILES	CendR NRP1 mod	SKN-1 block	MT1-MMP act inh	hiPSC survival
Cc1c(Cl)c(C(F)(F)F)nn1CC(=O)NN	-4	9	7	3
Cc1cc(S(=O)(=O)NCC(c2ccc3c(c2)OCO3)N2CCOCC2)ccc1F (stereo not drawn)	24*	3	3	0
Cn1c(=O)c(=O)n(C)c2cc(S(=O)(=O)NCCOc3ccccc3)ccc21	2	12	2	1
O=C(c1ccccc1)c1c[nH]c2cc3c(cc2c1=O)OCCO3	7	47*	-1	4
Cc1c(OC(C)C(=O)NCc2ccccn2)ccc2c3c(c(=O)oc12)CCC3 (stereo not drawn)	23*	15	4	0
CCOc1ccc(CCN2C(=S)N([C@@H](Cc3ccccc3)CN3CCC[C@@H]3CN3C(=S)NC[C@@H]3Cc3ccc(O)cc3)C[C@@H]2CC(C)C)cc1	19*	12	-1	-2
CCOC(=O)c1c(CCl)nc2ccccc2c1C	9	-5	1	0
O=S(=O)(NCc1csc(-c2cccs2)n1)c1ccc(Cl)cc1	-5	0	3	0
Oc1ccc(/C=N/N2CCN(C3c4ccccc4-c4ccccc43)CC2)cc1	21*	-3	-2	0
O=C(NCc1cccs1)c1cccnc1C(=O)O	-1	2	2	2
CC1OC(OCC2OC(Oc3c(-c4ccc(O)cc4)oc4cc(O)cc(O)c4c3=O)C(O)C(O)C2O)C(O)C(O)C1O (stereo not drawn)	22*	20	1	0
O=c1[nH]nc(Cc2ccc([N+](=O)[O-])cc2)c2ccccc12	1	32*	3	-1
COc1ccc2c(c1)SCCC2=O	6	-13	1	-2
CCc1nnc(NC(=O)CSc2nnc(CCc3nc4ccccc4[nH]3)n2C)s1	19*	3	3	-1
CC(C)CCCCCCNC(=S)Nc1ccc(S(=O)(=O)N2CCOCC2)cc1	-5	5	-17	0
COC(=O)c1ccc(N(CC(=O)NCC2CCCO2)C(=O)CCC(=O)Nc2cc(C)on2)cc1 (stereo not drawn)	-3	7	3	0
Cc1ccccc1N=C(N)Nc1ccccc1C	37*	5	-15	0
Cc1nnc2sc(SCC(=O)N3CCCCC3)nn2c1=O	16	17	1	0
CCOC(=O)Nc1cccc2c1-c1ccc([N+](=O)[O-])cc1C2=O	-14	40*	-4	0
COc1ccc(NC(=S)NC2CCN(Cc3ccccc3)CC2)cc1OC	-6	4	1	0
O=C1NCCN(Cc2ccc(F)cc2)C1CC(=O)N1CC=C(c2ccccc2)CC1 (stereo not drawn)	-14	-13	-3	0
CSc1ncc(CN2CCN(C3CCCC3)C(CCO)C2)cn1 (stereo not drawn)	8	2	1	0
CCOC(=O)[C@]12CCC=C1N(CCC1=CCCCC1)C(=O)[C@H](CC(=O)NCCC(C)C)C2	8	2	2	-1
CCCCNC(=O)C1CCN(S(=O)(=O)N2CCCCCC2)CC1	2	14	0	4
CCCc1cc(C(=O)Nc2cccc([N+](=O)[O-])c2)cs1	0	4	2	0
SMILES	CendR NRP1 mod	SKN-1 block	MT1-MMP act inh	hiPSC survival
CC(C)=CCC/C(C)=C/CNC(=O)CC1C[C@H](C(=O)N(C(C)C)C(C)C)[C@@]2(C)c3[nH]c4ccccc4c3CCN2C1=O (stereo partly drawn)	19	11	-26	-3
COc1ccc(OC)c(NC(=O)Nc2c(O)ccc3ccccc23)c1	-12	10	5	0
O=C(NCc1cccc(F)c1)c1cccc(OC2CCN(C(=O)C3CC3)CC2)c1	24*	-14	-7	0
CC1CCc2c(C(=O)Nc3ccccn3)csc2C1 (stereo not drawn)	8	29	-3	-1
c1ccc(Cn2c[n+](Cc3ccccc3)c3ccccc32)cc1	12	35*	1	-1
CCN1CCN(c2ncnc3c2c(-c2ccccc2)cn3-c2ccc(F)cc2)CC1	-4	52*	-7	0
COc1ccccc1C1CC(c2cccc(NS(C)(=O)=O)c2)=NN1S(=O)(=O)c1ccccc1 (stereo not drawn)	-215	37*	-11	0
CCCOc1ccc(-c2nc(C#N)c(N3CCN(C)CC3)o2)cc1	34*	-1	-1	0
CC(C)=CCC/C(C)=C/CNC(=O)C[C@H]1C[C@H](C(=O)N(C(C)C)C(C)C)[C@@]2(C)c3[nH]c4ccc(Cl)cc4c3CCN2C1=O	27*	12	-31	-2
O=C(Nc1ccc2c(c1)OCO2)c1cccc(F)c1	17	40*	-1	-1
CC(C)(C)c1cc[n+](-c2[nH]c(=O)sc2/C=N/NC([S-])=Nc2ccccc2)cc1	54*	-25	-87	0
Cc1cc2c(cc1C)-c1nnnn1C(N1CCC(Cc3ccccc3)CC1)C(=O)N2 (stereo not drawn)	10	-1	4	/
COc1ccc(-c2nc(-c3ccccn3)no2)cc1	8	12	2	-7
Clc1ccc(-c2cn3cc(Br)ccc3n2)cc1Cl	2	57*	0	-3
COC(=O)CN1C(=O)[C@H]2[C@@H](/C=C/c3ccccc3)N3C(=O)CN(Cc4ccc(-c5ccccc5)cc4)C(=O)[C@@]3(C)[C@H]2C1=O	7	8	/	-1
CCCOc1ccc(N2C(=O)CC(N3CCOCC3)C2=O)cc1 (stereo not drawn)	-2	0	-5	0
C=C1CCC[C@]2(C)C[C@H]3OC(=O)C(CNCCN(C)C)[C@H]3CC12 (stereo partly drawn)	0	37*	-4	1
O=C(C=Cc1ccccc1Cl)c1ccccc1	-15	-5	-1	-3
Cc1ccccc1C(=O)Nc1ccccc1-c1nnn(CC(=O)Nc2ccc3c(c2)OCCO3)n1	-4	1	1	-3
CNc1nc(-c2ccc3c(c2)CCN3C(=O)c2ccccc2F)c(C)s1	-9	11	1	0
CCC(C)C(N)C(=O)NC(CCC(=O)OCc1ccccc1)C(N)=O (stereo not drawn)	2	8	6	3
COc1ccccc1C(C(=O)NCc1ccc(F)cc1)N(C(=O)c1csnn1)C1CC1 (stereo not drawn)	-1	15	-5	0
CCN1CCC(NCCc2ccc(F)cc2)CC1	-8	14	4	0
CCNCc1nc2cc(OC)c(OC)cc2c(=O)[nH]1	28*	2	14	2
O=C(c1cccs1)N1C[C@@H](O)[C@H](n2cc(-c3ccc(F)cc3)nn2)C[C@@H]1c1ccccc1	7	2	-4	0
SMILES	CendR NRP1 mod	SKN-1 block	MT1-MMP act inh	hiPSC survival
CCc1nc2oc3ccccc3c(=O)c2c(=O)n1-c1ccc(C)cc1	-38	28	0	0
CCN1CCN(c2nc3c(c(=O)[nH]c(=O)n3C)n2Cc2ccccc2F)CC1	30*	-16	-1	0
COC(=O)C1=C(C)N(Cc2ccccc2)C(=NCCc2ccccn2)N[C@H]1c1cccc(F)c1	-6	37*	-4	-4
CCc1nc2oc3ccccc3c(=O)c2c(=O)n1-c1ccccc1	14	30*	4	-1
Cc1ccc(NS(=O)(=O)c2ccc3c(c2)NC(=O)C(C)C(=O)N3)c(Cl)c1 (stereo not drawn)	-4	5	-4	0
Cc1c(Cl)c(-c2n[nH]c(=S)n2-c2ccc(F)cc2)nn1C	7	30*	-6	3
c1cnc2ccc(-c3ccc4ncccc4c3)cc2c1	-6	74*	-4	-1

Screening results (PubChem BioAssay)
